A selection: hits, their analogues and other compounds. The true share with any hit is near 1.9%.
Rin1-Abl PPI inh: inhibitors of human Rin1-Abl protein interaction; TR-FRET Rin1/Abl binding, biochemical; inhibition, % at 7.35 µM; P00519+Q13671; AID 588664; 0.4% of 360,000 active; in the data active = inhibition above about 5%, passing the limit was not always enough
SR-BI DiI-HDL act: SR-BI HDL lipid transfer activation. activation, % at 12.5 µM. CHO ldlA[mSR-BI] cells, DiI-HDL uptake fluorescence, 3 h; 100 = double the neutral-control signal. 0.096% of 320,000 active. AID 504775;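 active = mean replicate activation of at least 60% and every replicate at or above 60%; inconclusive = mean or all-replicate condition met, but not both; inactive = mean below 60% and not all replicates reaching 60%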;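 note: 0% = median plate neutral-control signal and 100% = twice that signal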
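Assay system: CHO ldlA[mSR-BI] cells, LDL receptor-null, SR-BI overexpressing; medium: Ham's F12 with 0.5% BSA, HEPES 25 mM, pH 7.4; also added: DiI-HDL 10 µg/mL; timing: 3 h uptake period with compound, 37 °C; signal: DiI fluorescence, bottom read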
SR-BI DiI inh: blocks mouse SR-BI lipid uptake from DiI-HDL; ldlA[mSR-BI] CHO cells, DiI-HDL uptake fluorescence, 3 h; inhibition, % at 12.5 µM; 0.96% of 320,000 active;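 active = mean replicate inhibition of at least 70% and a set share of replicates each scoring 70 or more; inconclusive = meets just one of the two criteria; inactive = fails both criteria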;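 note: 0% = median of neutral control wells and 100% = median of positive control wells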
Target sequence (Q61009 whole entry, looked up): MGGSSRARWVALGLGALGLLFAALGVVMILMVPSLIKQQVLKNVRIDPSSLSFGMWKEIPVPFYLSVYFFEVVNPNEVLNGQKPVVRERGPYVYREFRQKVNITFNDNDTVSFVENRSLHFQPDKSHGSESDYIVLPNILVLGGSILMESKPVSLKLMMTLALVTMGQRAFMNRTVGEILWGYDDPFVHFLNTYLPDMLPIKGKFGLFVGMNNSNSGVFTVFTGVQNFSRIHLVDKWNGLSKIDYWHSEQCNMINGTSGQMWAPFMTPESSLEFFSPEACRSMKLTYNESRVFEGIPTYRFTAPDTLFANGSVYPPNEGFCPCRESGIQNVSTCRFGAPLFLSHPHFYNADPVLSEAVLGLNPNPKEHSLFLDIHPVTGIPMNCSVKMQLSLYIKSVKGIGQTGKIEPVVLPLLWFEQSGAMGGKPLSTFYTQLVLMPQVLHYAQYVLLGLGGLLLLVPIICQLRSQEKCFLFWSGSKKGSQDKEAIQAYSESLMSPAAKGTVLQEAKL
GRK2 aptamer HTS: blocks RNA aptamer binding to human GRK2; P25098; bead flow cytometry, FAM-aptamer displacement from GRK2; inhibition of aptamer binding, % at 10 µM; 0.59% of 330,000 active; AID 488847;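 active = inhibition of aptamer binding above 40%, roughly 3 SD of noise, on plates passing a quality check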;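 note: median bead fluorescence of bound FAM aptamer so fluorescent compounds give negative values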
Active calls of the source: *; ? = inconclusive; . = not tested or not shown.

SMILES	Rin1-Abl PPI inh	SR-BI DiI-HDL act	SR-BI DiI inh	GRK2 aptamer HTS
CC1=C(C(=O)OCc2ccccc2)C(/C=C/c2ccccc2)NC(=S)N1 (centres undefined)	0.4	-73.9	73.9*	1.0
COc1ccc(-c2oc(=O)c3cc(OC)c(OC)cc3c2C#CCCCO)cc1	-2.3	-78.2	78.2*	0.0
CN(c1cccc(NC(=O)c2ccc(Cl)c(S(=O)(=O)Nc3ccccc3)c2)c1)S(C)(=O)=O	-1.7	-51.7	51.7	3.0
O=C(c1cc(-c2ccncc2)nc2c(Cl)cccc12)N1CCN(c2ccccc2F)CC1	0.5	-72.8	72.8*	0.0
COc1ccc(-c2ccc3c(c2)S(=O)(=O)c2cccc(C(=O)N4CCN(c5ccccn5)CC4)c2C3=O)cc1OC	-4.4	.	.	.
COc1cccc(OC)c1C(=O)NNC(=O)c1cccc(COc2ccc3c(c2)CCC3)c1	-2.2	-75.6	75.6*	0.0
COc1ccc(NC(=O)/C(C#N)=C\c2cc(C)n(-c3ccc(Oc4ccc([N+](=O)[O-])cn4)cc3)c2C)cc1	-1.6	-75.1	75.1*	1.0
O=C(COC(=O)c1cc([N+](=O)[O-])ccc1N1CCOCC1)Nc1ncc(Cl)cc1Cl	-1.8	.	85.6*	0.0
CCc1cccc(NC(=O)COC(=O)c2c(C)nn(-c3ccccc3)c2C)c1	1.9	.	.	.
O=C(CCNC(=O)N1CC(=O)Nc2ccccc21)NCc1cccc(C(F)(F)F)c1	2.6	.	.	.
COC(=O)c1cn(C(=O)OC)c2ccccc12	1.0	-0.7	0.7	0.0
CCOc1ccc(-n2cc(C(=O)N3CCCCCC3)c3cc(OC)c(OC)cc3c2=O)cc1	2.2	-74.6	74.6*	2.0
COc1ccccc1CC(=O)Nc1cc2oc3ccccc3c2cc1OC	4.5	-86.5	86.5*	0.0
O=C1CCC([N+](=O)[O-])C(C2CC=CCC2)N1 (centres undefined)	-2.7	0.3	-0.3	2.0
CC(=O)c1cccc(OCC(=O)N(C)CC(=O)NCc2ccco2)c1	-0.5	1.5	-1.5	86.0*
O=C1C(O)=C(O)C(=O)c2ccccc21	23.6*	-8.0	8.0	3.0
CC(=O)Nc1ccc(CN2C(=O)C(C)(C)ON=C2c2ccc(C(F)(F)F)cc2)cc1	1.0	.	.	.
COc1cc(/C=C2\COC/C(=C\c3cc(OC)c(OC)c(OC)c3)C2=O)cc(OC)c1OC	0.1	-83.3	83.3*	.
CCN(CC)c1ccc(/C=N/NC(=S)NCc2ccccc2)c(O)c1	-2.9	-63.3	63.3	42.0*
COc1ccc(Cl)cc1Nc1nc(-c2sc(NC(=O)CC(C)C)nc2C)cs1	0.6	-49.2	49.2	0.0
CCOc1ccc(C(=O)Nc2ccc(N3CCN(C(C)=O)CC3)cc2)cc1[N+](=O)[O-]	1.4	-46.0	71.7*	1.0
CC1=[N+](C)c2ccc3ccccc3c2C1(C)C	1.9	222.8*	-222.8	22.0
CCOc1ccc(C(=O)COC(=O)c2cc([N+](=O)[O-])ccc2N2CCOCC2)cc1	0.6	-79.3	79.3*	1.0
CCOC(=O)C1(Cc2cccc(F)c2)CCN(C(=O)C2CCOCC2)CC1	-0.8	-43.7	43.7	5.0
CCc1c(C(=O)N/N=C/c2sccc2C)nnn1-c1nonc1N	-2.8	-77.0	77.0*	0.0
SMILES	Rin1-Abl PPI inh	SR-BI DiI-HDL act	SR-BI DiI inh	GRK2 aptamer HTS
CCOC(=O)C1(CCc2ccccc2)CCN(C(=O)C2CCOCC2)CC1	-2.3	-80.3	80.3*	0.0
Cc1cc(NC(=O)COC(=O)c2cc([N+](=O)[O-])ccc2N2CCOCC2)ccc1Br	-4.4	-71.3	71.3*	0.0
Cc1ccc(S(=O)(=O)c2nc(S(C)(=O)=O)sc2N2CCOCC2)cc1	1.8	28.9	-28.9	5.0
COc1ccc(C(=O)CSC2=C(C#N)C3(CCCCC3)C(C#N)=C(N)N2)cc1	-1.3	-71.9	71.9*	0.0
O=C(Nc1ccc(N2CCCC2)cc1)c1cccc(Cl)c1Cl	1.1	-78.8	78.8*	0.0
O=C(O)C1Nc2ccc(Br)cc2C2C=CCC12 (centres undefined)	6.2*	0.7	-0.7	77.0*
COc1cc2nc(CN3CCN(C(C)=O)CC3)[nH]c(=O)c2cc1OC	-1.9	17.4	-17.4	0.0
CN[C@H](C)C(=O)NC[C@H]1O[C@@H](n2cc(C)c(=O)[nH]c2=O)C[C@@H]1O	-0.4	.	.	.
COc1ccc(C2(CNC(=O)c3cc(OC)c(OC)c(OC)c3)CCCC2)cc1OC	2.3	-29.5	29.5	.
O=C1c2cccc3cccc(c23)C(=O)N1/N=C/c1ccc(O)cc1O	-8.5	7.1	-7.1	0.0

Screens (PubChem BioAssay)
